# Compound activity as filed in PubChem BioAssay.
# This is a sample that favours compounds with a hit; in the whole collection about 0.6% have one here.
# TNAP act hi DEA = TNAP (human) activation, high acceptor; P05186; purified TNAP, CDP-star luminescence, 1 M DEA, 30 min; hits give high values; 0 = EDTA background, 1 = DMSO-only activity; activation factor at 20 µM; 200,000 tested, under 10 active; AID 1136;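 active = activation factor at least 2 at 20 µM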
#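 system = human TNAP | amount = enzyme diluted 1/800 final | reagent = 100 µM CDP-star substrate | signal = luminescent substrate turnover signal | dosing = one dose, 20 µM | benchmarks = EDTA negative control, DMSO positive control | measure = activation factor | timing = 30 min reaction, room temperature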
# Rad51 HR inh = blocks human Rad51 in homologous recombination. AID 1385. inhibition, % at 10 µM. actives 0.085% (n = 200,000). hRad51 DNA strand exchange, fluorescence dequenching;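 active = inhibition above 40% at the single screening dose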;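 note: 0% = DMSO control wells and 100% = blanks with heterologous ssDNA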
# Target sequence (Q06609 whole entry, looked up): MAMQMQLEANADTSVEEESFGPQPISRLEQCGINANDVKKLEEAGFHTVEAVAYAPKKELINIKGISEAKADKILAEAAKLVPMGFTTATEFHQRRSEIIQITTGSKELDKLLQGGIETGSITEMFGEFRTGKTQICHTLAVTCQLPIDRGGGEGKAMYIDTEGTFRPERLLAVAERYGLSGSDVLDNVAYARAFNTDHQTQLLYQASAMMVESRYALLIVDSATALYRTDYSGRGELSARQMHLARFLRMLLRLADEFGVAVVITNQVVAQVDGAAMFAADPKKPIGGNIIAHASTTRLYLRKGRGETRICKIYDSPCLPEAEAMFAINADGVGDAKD
#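 Material: Human Rad51 nucleoprotein filaments preassembled on unlabelled ssDNA | Also added: Labelled 47-mer dsDNA for strand exchange | Dosing: Single dose, 10 µM final compound | Schedule: 30-min compound preincubation and 15-min exchange, both room temperature | Technique: Fluorescence dequenching at 485/520 nm | Measure: Percent inhibition relative to plate controls and blanks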
# PMI activator = activators of human phosphomannose isomerase; purified human PMI, coupled resazurin fluorescence, 20 min; hits give high values; 1 = vehicle control, 0 substrate-free wells; actives 0.005% (n = 190,000); activation factor at 20 µM;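 active = activation factor of 2 or more at 20 µM, relative to plate controls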
# PMI act satM6P = increases human PMI activity with near-saturating mannose 6-phosphate; P34949; coupled PMI enzyme assay, resazurin fluorescence, 20 min; hits give high values; 1 = untreated enzyme, 0 = substrate-free blank; activation factor at 20 µM; actives 0.34% (n = 190,000);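 active = activation factor of 2 or more at 20 µM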
#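 assay system = human phosphomannose isomerase with PGI, G6PDH, diaphorase coupling enzymes | quantity = 15 ng/mL PMI | incubation = enzyme reaction with compound 20 min at room temperature | medium = HEPES pH 7.4 buffer with MgCl2 and Tween-20 | compound dosing = one concentration, 20 µM, in 1% DMSO | measured by = Diaphorase-driven resazurin-to-resorufin fluorescence, excitation 544, emission 590 nm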
# TNAP inh hi DEA = blocks human TNAP under high phosphate acceptor concentration. P05186. purified TNAP, CDP-star luminescence, 1 M DEA. inhibition, % at 20 µM. actives 0.03% (n = 200,000). AID 1135;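 active = over 50% inhibition of tissue-nonspecific alkaline phosphatase at 20 µM in the single-dose screen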;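 note: plate controls were DMSO wells for no effect and EDTA-quenched wells as full inhibition for full effect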
# TNAP inh no acc = blocks human TNAP activity with no phosphate acceptor present. P05186. AID 1012. purified TNAP, CDP-star luminescence, 30 min. inhibition, % at 20 µM. actives 0.26% (n = 200,000);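 active = tissue-nonspecific alkaline phosphatase inhibition above about 50% at 20 µM in the single-dose screen, limit read from the data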;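 note: 0% = DMSO negative control and 100% = EDTA positive control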
# An asterisk follows results filed as active; i = inactive; x = not tested or not shown.
SMILES,TNAP act hi DEA,Rad51 HR inh,PMI activator,PMI act satM6P,TNAP inh hi DEA,TNAP inh no acc
COc1cc(/C=N/NC(=O)c2cc(-c3ccc4c(c3)OCO4)n[nH]2)ccc1O,1,15.7,1.1,1.1,-1.6,87.3*
C/C(=N\NC(=O)c1cccc(N/N=C(\C)c2ccco2)c1)c1ccco1,1,-0.5,1.1,0.8,-2.6,-16.6
NC(=O)c1ccccc1NC(=O)/C=C/c1ccccc1,1,-0.8,0.8,1,-4.7,-8.4
Cc1ccc(NNC2CC(=O)N(c3cccc(Cl)c3)C2=O)cc1 (stereo not drawn),1,x,1.7,2.6*,-2.2,-3.7
COc1ccccc1N/N=C/c1ccc2c(c1)OCO2,1,x,1.5,2.3*,-1.4,-6.1
CN(CCO)c1nc(N)c2c(N)nc3c(c2c1C#N)CC(=O)N3C1CCCC1,1,11.9,0.4,0.5,4.6,-6.4
C/C(=N\Nc1nc2ccccc2s1)c1cccs1,1,-4.8,0.9,0.9,-2.3,-12.2
N=C(N)SCc1ncccc1O,x,8.6,x,x,x,x
CCN(CC)C(=O)c1ccc(/C=C/c2c[nH]c3ccccc23)[n+](C)c1,0.8,x,0.9,0.8,21.1,18.1
COc1ccc(N2C(=O)C3C(C2=O)C(C(=O)c2ccc(Cl)cc2)N2CCCC32)cc1 (stereo not drawn),x,-62.6,x,x,x,x
COc1ccc(CCNC(=O)c2ccc3c(=O)n(Cc4ccco4)c(=S)[nH]c3c2)cc1OC,1,-12.3,0.9,1.3,1.3,-8.3
C=CCC1Cc2c(cccc2[N+](=O)[O-])C(CC=C)N1 (stereo not drawn),1.1,7.9,1,1,-12.9,-11.1
CCOC(=O)c1cc(-c2ccc3c(c2)OCCO3)n[nH]1,1,1.1,1,1,-3.4,84.0*
O=C(NC1CCCCC1)c1cc([N+](=O)[O-])ccc1N1CCCCC1,0.9,118.2*,0.8,0.8,11.3,5.5
O=C(NCc1ccncc1)c1nc(-c2cccs2)no1,1.1,12.4,1.1,1.1,-8.0,-13.2
COc1ccc(CCNC(=O)c2c(-c3ccccc3)noc2C)cc1OC,1,3.4,0.9,0.8,-3.5,-4.2
COC(=O)NCc1ccc(S(=O)(=O)N2CCOCC2)cc1,1,-2.3,0.8,0.9,-2.0,-7.3
C/C(=N\Nc1ccccc1Cl)c1ccc(-n2ccnc2)cc1,1,1.6,1.7,2.7*,-3.4,-3.7
Cc1onc(-c2c(Cl)cccc2Cl)c1C(=O)c1ccccc1,x,9.8,x,x,x,x
Oc1ccccc1/C=N/Nc1ccccc1,1,x,1.6,2.3*,-2.1,0.0
C=CCOc1c(OC)cc(/C=N/Nc2cccc(C(=O)O)c2)c(Br)c1Br,1.1,-8.0,1.6,2.4*,-5.9,-4.2
CC1(C(=O)CSc2n[nH]c(-c3ccccc3Cl)n2)CCC(=O)O1 (stereo not drawn),1,-5.5,0.8,1.1,-3.5,53.8*
Oc1ccccc1-c1cc(-c2ccc3c(c2)OCCO3)n[nH]1,1,x,0.9,0.9,-3.4,-14.1
COCc1cc(C)nc2sc(C(=O)N3CCN(c4ccccc4)CC3)c(N)c12,1.1,-1.2,1,0.9,-6.9,-19.5
CCSc1ncc(/C=N/Nc2ccc(F)cc2)n1C,1,x,1.2,2*,0.2,6.1
SMILES,TNAP act hi DEA,Rad51 HR inh,PMI activator,PMI act satM6P,TNAP inh hi DEA,TNAP inh no acc
CN(c1ccccc1)c1nc(N)c([N+](=O)[O-])c(N2CCCCCC2)n1,x,16.1,x,x,x,x
Cc1ccc(S(=O)(=O)NNc2ccccc2)cc1,1,-8.5,1.1,2.1*,-3.9,4.2
O=S(=O)(Nc1ccc(N=Nc2ccccc2)cc1)c1ccccc1,0.9,5.4,0.9,0.9,14.6,10.3
COc1cc2c(cc1OC)C(C)N(C(=O)c1c(-c3ccccc3)noc1C)CC2 (stereo not drawn),x,-29.6,x,x,x,x
COC(=O)c1ccc(N/N=C/c2cc([N+](=O)[O-])cc(OC)c2O)cc1,0.8,-17.4,1.2,1,23.2,20.8
C/C(=N\Nc1ccc(Cl)cc1)c1c(O)cc(C)oc1=O,1.1,11.4,1.7,2.6*,-5.1,-8.7
O=C(CSCc1ccc(F)cc1)Nc1nc2c(s1)CCCC2,1.1,66.0*,0.9,0.9,-8.8,-12.3
CCOC(=O)C(=O)Nc1ccc(F)cc1,1,1.6,1,1,-3.6,-19.7
Brc1cccc(-c2n[nH]c(-c3ccccc3)n2)c1,1,x,0.8,0.8,-3.5,57.0*
FC(F)Oc1cccc(NC(=S)N2CCN(c3ccccn3)CC2)c1,1,9.3,0.3,0.4,-2.4,-3.5
Cc1ccc(-c2cc(C(=O)N/N=C/c3c[nH]c4ccccc34)[nH]n2)cc1,0.9,-35.9,0.8,0.9,10.4,71.1*
O=C(N/N=C/c1c[nH]c2ccccc12)c1cc(-c2ccccc2)n[nH]1,0.8,0.4,1,1,16.3,87.4*
O=c1c(-c2ccccc2)c(O)c2c(n1-c1ccccc1)CCCC2,1,-1.8,1,0.9,-2.8,-3.5
Cc1ccc(-n2ncc3c2ncn2c(C)nnc32)cc1C,1,-10.3,1.1,1.1,-0.2,83.5*
Cc1ccc(NC2Sc3ccccc3NC2=O)cc1 (stereo not drawn),1,-5.2,1.6,2.1*,-1.6,-2.0
O=C(c1ccc(Br)cc1)N1CCCC1,1,-3.5,0.9,0.9,-1.7,-12.6
CCOC(=O)N1CCN(C(=O)C2CCCN(S(=O)(=O)c3cc(C)ccc3OC)C2)CC1 (stereo not drawn),1.1,-8.8,0.9,0.9,-7.4,-6.7
COc1ccc(C(=O)Nc2cc(C(C)=O)c(/C=C/N(C)C)oc2=O)cc1,0.9,x,0.9,0.9,12.6,9.6
CCOc1ccc(-c2n[nH]c(C(=O)NN)c2C)cc1,1.1,3.8,0.9,0.9,-7.2,82.3*
COC(=O)c1ccc(COc2ccc(/C=N/Nc3cccc(C(=O)O)c3)cc2)cc1,x,-3.3,x,x,x,x
C=CCNC(=S)NNC(=O)c1ccc(Br)cc1,1,6.1,1,1.1,-3.2,-104.4
CCOc1ccc(C(C)=O)cc1CSc1nnc(-c2ccoc2C)n1N,1,-11.2,1.1,1.2,-4.8,-14.2
COC(=O)c1cccc(Cn2c(Cl)c(/C=N/NC(=O)c3ccccc3Cl)sc2=O)c1,1,-3.7,1,1,-4.9,0.9
